# Data: ChEMBL document CHEMBL4823317, “Synthesis, in vitro cytotoxicity and biological evaluation of twenty novel 1,3-benzenedisulfonyl piperazines as antiplatelet agents” (Bioorg Med Chem, 2021)
# Experiments:
# [1] = system: Blood; experiment: Anti-platelet aggregation activity in rabbit venous blood assessed as inhibition of ADP-induced aggregation at 1.3 uM pre-treated for 2 mins followed by ADP addition by Born turbidimetric method relative to control; assay type: functional; conditions: Oryctolagus cuniculus
# Summary of the method: (§1)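 Platelet-rich plasma from male rabbit (2–3 kg) ear-vein blood, citrate anticoagulated (3.8%, 9:1), spun 1000 rpm 10 min at room temperature; platelet-poor plasma (3000 rpm 10 min) as blank. Compound at 1.3 µM, from DMSO solution (DMSO 0.5% v/v vehicle control), preincubated 2 min in PRP before inducer. Inhibition% = (1 − D/S) × 100, where S is aggregation with solvent.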
# [2] = system: Blood; experiment: Anti-platelet aggregation activity in rabbit venous blood assessed as inhibition of ADP-induced aggregation pre-treated for 2 mins followed by ADP addition by Born turbidimetric method; assay type: functional, tissue-based; conditions: Oryctolagus cuniculus
# Summary of the method: (§2)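 Rabbit PRP Born turbidimetry with the same 2 min compound preincubation. ADP or arachidonic acid as inducer. Compounds tested at 1.3, 0.65 and 0.325 µM. Inhibition% = (1 − D/S) × 100 versus the solvent control, and IC50 calculated from these inhibition rates.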
# [3] = system: Blood; experiment: Anti-platelet aggregation activity in rabbit venous blood assessed as inhibition of arachidonic acid-induced aggregation at 1.3 uM pre-treated for 2 mins followed by ADP addition by Born turbidimetric method relative to control; assay type: functional; conditions: Oryctolagus cuniculus; summary of the method: as §1
# [4] = system: Blood; experiment: Anti-platelet aggregation activity in rabbit venous blood assessed as inhibition of arachidonic acid-induced aggregation pre-treated for 2 mins followed by ADP addition by Born turbidimetric method; assay type: functional, tissue-based; conditions: Oryctolagus cuniculus; summary of the method: as §2
# [5] = system: Blood; experiment: Anti-platelet aggregation activity in rabbit venous blood assessed as inhibition of collagen-induced aggregation at 1.3 uM pre-treated for 2 mins followed by ADP addition by Born turbidimetric method relative to control; assay type: functional; conditions: Oryctolagus cuniculus; summary of the method: as §1
# [6] = Cytotoxicity against mouse L929 cells assessed as cell survival at 10 uM incubated for 48 hrs by CCK-8 assay relative to control; assay type: cell-based; conditions: read-out: Activity
# Summary of the method: (§3)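 L929 mouse fibroblasts seeded at 10,000 cells/well in RPMI-1640 and allowed to attach 24 h at 37 °C. Compounds then added at 10 and 100 µM for 48 h at 37 °C. Medium replaced with fresh medium, CCK-8 added, 30 min further incubation, absorbance read at 450 nm. Viability = Abs(test)/Abs(control) × 100%.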
# [7] = Cytotoxicity against mouse L929 cells assessed as cell survival at 100 uM incubated for 48 hrs by CCK-8 assay relative to control; assay type: cell-based; conditions: read-out: Activity; summary of the method: as §3
SMILES,inhibition at 1.3 µM [1] [%],IC50 [2] [nM],inhibition at 1.3 µM [3] [%],IC50 [4] [nM],inhibition at 1.3 µM [5] [%],"viability at 48 h, 10 µM [6] [%]","viability at 48 h, 100 µM [7] [%]"
COc1ccc(C(=O)NCc2cccnc2)cc1C(=O)NCc1cccnc1 [PICOTAMIDE],45.5,470,37.1,340,49.2,,
CC(=O)Oc1ccccc1C(=O)O [ASPIRIN],46.3,440,38.5,430,49.1,,
COc1ccc(S(=O)(=O)N2CCN(c3cccc(C)c3)CC2)cc1S(=O)(=O)N1CCN(c2cccc(C)c2)CC1,21.1,,33.7,710,54.2,85.2,66.7
COc1ccc(S(=O)(=O)N2CCN(c3ccc(C)cc3)CC2)cc1S(=O)(=O)N1CCN(c2ccc(C)cc2)CC1,30.4,,34.1,680,32.6,,
CCOc1ccc(S(=O)(=O)N2CCN(C)CC2)cc1S(=O)(=O)N1CCN(C)CC1,24.5,,18.1,,29.5,,
CCOc1ccc(S(=O)(=O)N2CCN(c3ccc(C)cc3)CC2)cc1S(=O)(=O)N1CCN(c2ccc(C)cc2)CC1,43.6,720,43,260,28.5,51.8,7.4
CCN1CCN(S(=O)(=O)c2ccc(OC)c(S(=O)(=O)N3CCN(CC)CC3)c2)CC1,24.3,,22.4,,42.6,,
CCOc1ccc(S(=O)(=O)N2CCN(CC)CC2)cc1S(=O)(=O)N1CCN(CC)CC1,28.8,,29.9,,41.7,,
CCOc1ccc(S(=O)(=O)N2CCN(Cc3ccccc3)CC2)cc1S(=O)(=O)N1CCN(Cc2ccccc2)CC1,24,,20.1,,49.8,55.6,22.2
CCOc1ccc(S(=O)(=O)N2CCN(c3ccccc3F)CC2)cc1S(=O)(=O)N1CCN(c2ccccc2F)CC1,21,,25.8,,50.3,70.4,3.7
COc1ccc(S(=O)(=O)N2CCN(c3ccccc3)CC2)cc1S(=O)(=O)N1CCN(c2ccccc2)CC1,27.9,,15.7,,20.4,,
COc1ccc(S(=O)(=O)N2CCN(c3ccccc3C)CC2)cc1S(=O)(=O)N1CCN(c2ccccc2C)CC1,38.9,950,36.9,360,32.1,,
CCOc1ccc(S(=O)(=O)N2CCN(C(C)C)CC2)cc1S(=O)(=O)N1CCN(C(C)C)CC1,36.4,800,24.9,,39,,
CCOc1ccc(S(=O)(=O)N2CCN(c3cccc(C)c3)CC2)cc1S(=O)(=O)N1CCN(c2cccc(C)c2)CC1,50.3,450,34.8,430,48.8,56.6,33.3
COc1ccc(S(=O)(=O)N2CCN(C(C)C)CC2)cc1S(=O)(=O)N1CCN(C(C)C)CC1,28.4,,27.1,,49.4,,
CCOc1ccc(S(=O)(=O)N2CCN(c3ccccc3OC)CC2)cc1S(=O)(=O)N1CCN(c2ccccc2OC)CC1,25.5,,23.1,,25.2,,
CCOc1ccc(S(=O)(=O)N2CCN(c3ccccc3C)CC2)cc1S(=O)(=O)N1CCN(c2ccccc2C)CC1,28.9,,33.1,650,41.6,,
CCOc1ccc(S(=O)(=O)N2CCN(c3ccccc3)CC2)cc1S(=O)(=O)N1CCN(c2ccccc2)CC1,40.1,910,23.6,,26.9,,
COc1ccc(S(=O)(=O)N2CCN(c3ccccc3F)CC2)cc1S(=O)(=O)N1CCN(c2ccccc2F)CC1,28,,40.6,480,28.8,77.8,66.7
COc1ccccc1N1CCN(S(=O)(=O)c2ccc(OC)c(S(=O)(=O)N3CCN(c4ccccc4OC)CC3)c2)CC1,28.7,,28.1,,27.6,,
COc1ccc(S(=O)(=O)N2CCN(C)CC2)cc1S(=O)(=O)N1CCN(C)CC1,38.2,980,29.5,,52.6,77.8,33.3
COc1ccc(S(=O)(=O)N2CCN(Cc3ccccc3)CC2)cc1S(=O)(=O)N1CCN(Cc2ccccc2)CC1,33.2,1150,38.5,330,22.8,55.6,22.2
